This passage reports inhibition and Activity results from ChEMBL document CHEMBL4261627, “Design, synthesis and anti-melanogenic effect of cinnamamide derivatives” (Bioorg Med Chem, 2018).

Data set [1] is described as follows: Antioxidant activity assessed as DPPH-radical scavenging activity at 1 mM incubated for 30 mins under dark condition. Format: functional. The essentials: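 DPPH (0.2 mM in methanol, 180 µL) was mixed with 20 µL of compound from a 10 mM DMSO stock, giving 1 mM final. The mix was kept in the dark for 30 min and read at 517 nm, with L-ascorbic acid as reference. % scavenging = (Ac−As)/Ac × 100 against untreated control. Triplicate, mean ± SD.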
A general note: Loss of DPPH colour is used to gauge radical scavenging.

For data set [2], the system named is B16-F10. Briefly: Cytotoxicity against mouse B16F10 cells up to 25 uM after 24 hrs by WST8 assay. To be noted: b16-f10, 24 h. It counts as cell-based. The method in brief: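 B16F10 cells (from DMEM/10% FBS culture) were seeded at 1x10^4 cells/well and held 24 h at 37 °C, 5% CO2. Compound (0, 5, 10, 25 µM) was added for a further 24 h. WST-8 reagent was then applied for 30 min to 2 h at 37 °C and OD read at 450 nm. Viability expressed as % of control; triplicate.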
A general note: Tetrazolium assays rely on reduction of a dye to a coloured formazan, in cell work by metabolically active cells.

For data set [3], the target named is T1, Tyrosinase (Mus musculus) (UniProt P11344).
T1 sequence (whole entry): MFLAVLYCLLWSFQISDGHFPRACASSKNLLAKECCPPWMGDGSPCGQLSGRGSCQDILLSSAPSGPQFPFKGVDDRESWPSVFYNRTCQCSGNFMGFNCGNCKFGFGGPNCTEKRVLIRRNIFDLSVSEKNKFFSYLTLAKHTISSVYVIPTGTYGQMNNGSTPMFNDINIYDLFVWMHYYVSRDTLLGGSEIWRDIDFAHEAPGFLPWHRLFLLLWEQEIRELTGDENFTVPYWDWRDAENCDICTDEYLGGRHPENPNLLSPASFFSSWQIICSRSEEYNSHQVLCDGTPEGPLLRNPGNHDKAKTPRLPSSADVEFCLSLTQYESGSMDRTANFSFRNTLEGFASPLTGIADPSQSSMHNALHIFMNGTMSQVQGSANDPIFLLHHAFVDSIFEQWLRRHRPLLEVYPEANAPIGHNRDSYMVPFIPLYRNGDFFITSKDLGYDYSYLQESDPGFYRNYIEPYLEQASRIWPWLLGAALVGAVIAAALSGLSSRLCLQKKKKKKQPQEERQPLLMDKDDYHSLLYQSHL
Briefly: Inhibition of tyrosinase in alpha-MSH stimulated mouse B16F10 cells using L-dopa as substrate pretreated for 24 hrs followed by substrate addition and measured after 30 mins. The essentials: (§1)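 Cells were lysed in pH 6.8 phosphate buffer with 0.1 mM PMSF and 1% Triton X-100, frozen at −80 °C, and spun. Supernatant (80 µL) was incubated with 20 µL of 10 mM L-dopa at 37 °C for 30 min and read at 500 nm. Triplicate.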

The target of data set [4] is T1, Tyrosinase (Mus musculus). Briefly: Inhibition of tyrosinase in alpha-MSH stimulated mouse B16F10 cells at 10 uM using L-dopa as substrate pretreated for 24 hrs followed by substrate addition and measured after 30 mins. The method in brief: as §1
For data set [5], the system named is B16-F10. Briefly: Antimelanogenic activity in mouse B16F10 cells assessed as inhibition of alpha-MSH-stimulated melanin synthesis at 25 uM measured after 24 hrs. The settings on record: B16-F10, 24 h. It counts as functional. The essentials: (§2)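 B16F10 cells were seeded at 5x10^4 cells/well and grown 24 h at 37 °C in 5% CO2. […] After PBS washes, melanin was dissolved in 1 N NaOH and read as absorbance at 405 nm. Triplicate, mean ± SEM.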

Data set [6] deals with B16-F10. Briefly: Antimelanogenic activity in mouse B16F10 cells assessed as inhibition of alpha-MSH-stimulated melanin synthesis at 10 uM measured after 24 hrs. Format: functional, cell-based. The essentials:
as §2

The target in data set [7] is T1, Tyrosinase (Mus musculus). To be noted: 400 uM.

Regarding `O=C1O[C@H]([C@@H](O)CO)C(O)=C1O`, in data set [1], the inhibition worked out at 84.6%.

As for `O=C(/C=C/c1ccc(O)c(O)c1)N1CCCC1`, the inhibition in data set [1] amounted to 83.2%.

In the case of `O=C(/C=C/c1ccc(O)cc1O)N1CCCC1`, the Activity entry in the data set on B16-F10 [2] is listed as “Non-Toxic”. In addition, the inhibition result in data set [3] was “Dose-dependent effect”; in data set [4] it was 38.3%; in the data set with B16-F10 [6] it was “Dose-dependent effect”; in data set [1], 22.3%. Besides, in the data set with B16-F10 [5], the inhibition at 25 µM was 78.3%.

As to `O=c1cc(CO)occ1O` [KOJIC ACID], the inhibition at 25 µM in the data set on B16-F10 [5] worked out at 37.6%.

`O=C(/C=C/c1ccc(O)cc1O)N1CCCCC1`: the Activity result in the data set on B16-F10 [2] was “Non-Toxic”. In addition, the values for the inhibition (in data set [4]; with B16-F10 [6]; in data set [1]) were 23.3%, “Dose-dependent effect” and 30.7%, respectively. In addition, the inhibition at 25 µM with B16-F10 [5] was determined as 61.8%.

As for `COc1ccc(/C=C/C(=O)N2CCCCC2)cc1O`, the inhibition in data set [1] turned out to be 37.6%.

`COc1cc(/C=C/C(=O)N2CCCCC2)ccc1O`: the Activity result in the data set with B16-F10 [2] is on record as “Non-Toxic”. In addition, the inhibition result was “Dose-dependent effect” in data set [3], 44% in data set [4], “Dose-dependent effect” in the data set on B16-F10 [6] and 80.7% in data set [1]. The inhibition at 25 µM in the data set with B16-F10 [5] was 72.7%.

Consider `O=C(/C=C/c1ccc(O)cc1)N1CCCC1`, for which the inhibition in data set [1] stood at 3.51%.

Turning to `OC[C@H]1O[C@@H](Oc2ccc(O)cc2)[C@H](O)[C@@H](O)[C@@H]1O`, the inhibition in data set [7] came to 51.7%.

On to `COc1ccc(/C=C/C(=O)N2CCCC2)cc1O`, for which the inhibition in data set [1] is 34.2%.

For `COc1cc(/C=C/C(=O)N2CCCC2)ccc1O`, in data set [1], the inhibition turned out to be 82.1%.

Regarding `O=C(/C=C/c1ccc(O)c(O)c1)N1CCCCC1`, in data set [1], the inhibition worked out at 82.8%.

With `O=C(/C=C/c1ccc(O)cc1)N1CCCCC1`, in data set [1], the inhibition was 0.91%.

As usually defined, the inhibition is the relative decrease from the control value, in per cent.
